Assay results published in ChEMBL document CHEMBL1155356, “Design, synthesis, and structure-activity relationship of novel orally efficacious pyrazole/sulfonamide based dihydroquinoline gamma-secretase inhibitors” (Bioorg Med Chem Lett, 2009).

Tests used:
Gamma-secretase = assay: Inhibition of Gamma-secretase in human IMR-32 cells after 2 hrs by ELISA assay; type: cell-based
In short: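 γ-Secretase came from IMR-32 cell membranes, and compound was first diluted in DMSO. Reaction at 37 °C was started with MBPC-125 Swedish substrate, run for 2 h, then stopped with SDS. Cleaved substrate was measured by Aβ40-specific ELISA. Values are means of three experiments.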

[1] = (§1) Oxidative metabolic stability in human liver microsomes at 1 uM after 30 mins in presence of 1 mM NADPH; type: ADME, Microsome; conditions: liver microsomes, read-out: Stability
In short: (§2)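 Oxidative stability: compound at 1 µM incubated 30 min at 37 °C in phosphate buffer with liver microsomes (0.5 mg/ml protein) plus 1 mM NADPH. Percent parent remaining reported. Human or mouse microsomes per line.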

[2] = Oxidative metabolic stability in mouse liver microsomes at 1 uM after 30 mins in presence of 1 mM NADPH; type: ADME, Microsome; conditions: for remaining at 0.5 h, 1 µM: liver microsomes, read-out: Stability; in short: as §2
Liver microsomes = assay: as §1; type: ADME, Microsome; conditions: microsomes, 0.5 h, 1 µM; in short: as §2

SMILES: O=S(=O)(c1ccc(Cl)cc1)N1Cc2c[nH]nc2-c2ccccc21
- IC50 (Gamma-secretase): 27 nM
- remaining at 0.5 h, 1 µM [1]: 0%
- remaining at 0.5 h, 1 µM [2]: 2%

SMILES: O=S(=O)(c1ccc(C(F)(F)F)cc1)N1c2cc(N3CCOCC3)ccc2-c2n[nH]cc2C1C1CC1 (racemic)
- IC50 (Gamma-secretase): 0.58 nM
- remaining at 0.5 h, 1 µM [1]: 29%
- remaining at 0.5 h, 1 µM [2]: 17%

SMILES: O=S(=O)(c1ccc(OC(F)F)cc1)N1c2ccc(F)cc2-c2n[nH]cc2C1C1CC1 (racemic)
- IC50 (Gamma-secretase): 0.76 nM
- remaining at 0.5 h, 1 µM [1]: 68%
- remaining at 0.5 h, 1 µM [2]: 56%

SMILES: O=S(=O)(c1cccs1)N1c2cc(F)c(F)cc2-c2n[nH]cc2C1C1CC1 (racemic)
- IC50 (Gamma-secretase): 2.9 nM
- remaining at 0.5 h, 1 µM [1]: 1%
- remaining at 0.5 h, 1 µM [2]: 5%

SMILES: O=S(=O)(c1ccc(C(F)(F)F)cc1)N1c2cccnc2-c2n[nH]cc2C1C1CC1 (racemic)
- IC50 (Gamma-secretase): 2.1 nM
- remaining at 0.5 h, 1 µM [1]: 44%
- remaining at 0.5 h, 1 µM [2]: 25%

SMILES: CC1c2c[nH]nc2-c2ccccc2N1S(=O)(=O)c1ccccn1 (racemic)
- IC50 (Gamma-secretase): 290 nM
- remaining at 0.5 h, 1 µM [1]: 73%
- remaining at 0.5 h, 1 µM [2]: 46%

SMILES: CC(C)C1c2c[nH]nc2-c2ccccc2N1S(=O)(=O)c1ccc(Cl)cc1 (racemic)
- IC50 (Gamma-secretase): 0.28 nM
- remaining at 0.5 h, 1 µM [1]: 1%
- remaining at 0.5 h, 1 µM [2]: 2%

SMILES: O=S(=O)(c1ccc(C(F)(F)F)cc1)N1c2ncccc2-c2n[nH]cc2C1C1CC1 (racemic)
- IC50 (Gamma-secretase): 1.1 nM
- remaining at 0.5 h, 1 µM [1]: 59%
- remaining at 0.5 h, 1 µM [2]: 53%

SMILES: Nc1ccc(S(=O)(=O)N2c3cc(F)c(F)cc3-c3n[nH]cc3C2C2CC2)cc1 (racemic)
- IC50 (Gamma-secretase): 85 nM
- remaining at 0.5 h, 1 µM [1]: 53%
- remaining at 0.5 h, 1 µM [2]: 35%

SMILES: O=C1OCCN1c1ccc2c(c1)N(S(=O)(=O)c1ccc(C(F)(F)F)cc1)C(C1CC1)c1c[nH]nc1-2 (racemic)
- IC50 (Gamma-secretase): 0.26 nM
- remaining at 0.5 h, 1 µM [1]: 32%
- remaining at 0.5 h, 1 µM [2]: 13%

SMILES: O=S(=O)(c1ccc(Cl)cc1)N1c2ccccc2-c2n[nH]cc2C1C(F)(F)F (racemic)
- IC50 (Gamma-secretase): 0.21 nM
- remaining at 0.5 h, 1 µM [1]: 13%
- remaining at 0.5 h, 1 µM [2]: 10%

SMILES: CC1c2c[nH]nc2-c2cc(F)ccc2N1S(=O)(=O)c1ccc(Cl)cc1 (racemic)
- IC50 (Gamma-secretase): 1.6 nM
- remaining at 0.5 h, 1 µM [1]: 13%
- remaining at 0.5 h, 1 µM [2]: 23%

SMILES: CC1c2c[nH]nc2-c2c(F)cccc2N1S(=O)(=O)c1ccc(Cl)cc1 (racemic)
- IC50 (Gamma-secretase): 1.4 nM
- remaining at 0.5 h, 1 µM [1]: 3%
- remaining at 0.5 h, 1 µM [2]: 11%

SMILES: O=S(=O)(c1ccc(C(F)(F)F)cc1)N1c2cc(Cl)ccc2-c2n[nH]cc2C1C1CC1 (racemic)
- IC50 (Gamma-secretase): 0.44 nM
- remaining at 0.5 h, 1 µM [1]: 87%
- remaining at 0.5 h, 1 µM [2]: 85%

SMILES: COc1ccc(S(=O)(=O)N2c3ccccc3-c3n[nH]cc3C2C2CC2)cc1 (racemic)
- IC50 (Gamma-secretase): 3.2 nM
- remaining at 0.5 h, 1 µM [1]: 3%
- remaining at 0.5 h, 1 µM [2]: 2%

SMILES: N#Cc1ccc(S(=O)(=O)N2c3ccccc3-c3n[nH]cc3C2C2CC2)cc1 (racemic)
- IC50 (Gamma-secretase): 0.74 nM
- remaining at 0.5 h, 1 µM [1]: 9%
- remaining at 0.5 h, 1 µM [2]: 11%

SMILES: CC1c2c[nH]nc2-c2ccncc2N1S(=O)(=O)c1ccc(Cl)cc1 (racemic)
- IC50 (Gamma-secretase): 2.6 nM
- remaining at 0.5 h, 1 µM [1]: 6%
- remaining at 0.5 h, 1 µM [2]: 3%

SMILES: CC1c2c[nH]nc2-c2ccccc2N1S(=O)(=O)c1ccc(Cl)cc1 (racemic)
- IC50 (Gamma-secretase): 1.2 nM
- remaining at 0.5 h, 1 µM [1]: 3%
- remaining at 0.5 h, 1 µM [2]: 16%

SMILES: CCC1c2cn[nH]c2-c2ccccc2N1S(=O)(=O)c1ccc(Cl)cc1 (racemic)
- IC50 (Gamma-secretase): 0.36 nM
- remaining at 0.5 h, 1 µM [1]: 2%
- remaining at 0.5 h, 1 µM [2]: 7%

SMILES: O=S(=O)(c1ccc(C(F)(F)F)cc1)N1c2cc(-c3cncnc3)ccc2-c2n[nH]cc2C1C1CC1 (racemic)
- IC50 (Gamma-secretase): 0.2 nM
- remaining at 0.5 h, 1 µM [1]: 27%
- remaining at 0.5 h, 1 µM [2]: 3%

SMILES: O=S(=O)(c1ccc(C(F)(F)F)cc1)N1c2c[n+]([O-])ccc2-c2n[nH]cc2C1C1CC1 (racemic)
- IC50 (Gamma-secretase): 2.4 nM
- remaining at 0.5 h, 1 µM [1]: 87%
- remaining at 0.5 h, 1 µM [2]: 88%

SMILES: CC1c2c[nH]nc2-c2ccc(F)cc2N1S(=O)(=O)c1ccc(Cl)cc1 (racemic)
- IC50 (Gamma-secretase): 2.1 nM
- remaining at 0.5 h, 1 µM [1]: 6%
- remaining at 0.5 h, 1 µM [2]: 23%

SMILES: CC1c2c[nH]nc2-c2ccc(OC(=O)N(C)C)cc2N1S(=O)(=O)c1ccc(Cl)cc1 (racemic)
- IC50 (Gamma-secretase): 0.93 nM
- remaining at 0.5 h, 1 µM [1]: 0%
- remaining at 0.5 h, 1 µM [2]: 0%

SMILES: N#Cc1ccc2c(c1)N(S(=O)(=O)c1ccc(C(F)(F)F)cc1)C(C1CC1)c1c[nH]nc1-2 (racemic)
- IC50 (Gamma-secretase): 0.17 nM
- remaining at 0.5 h, 1 µM [1]: 80%
- remaining at 0.5 h, 1 µM [2]: 77%

SMILES: CC1c2c[nH]nc2-c2ccc(OCc3ccccc3)cc2N1S(=O)(=O)c1ccc(Cl)cc1 (racemic)
- IC50 (Gamma-secretase): 1.5 nM
- remaining at 0.5 h, 1 µM [1]: 0%
- remaining at 0.5 h, 1 µM [2]: 1%

SMILES: Cc1nc2c(s1)N(S(=O)(=O)c1ccc(C(F)(F)F)cc1)C(C1CC1)c1c[nH]nc1-2 (racemic)
- IC50 (Gamma-secretase): 24 nM
- remaining at 0.5 h, 1 µM [1]: 31%
- remaining at 0.5 h, 1 µM [2]: 8%

SMILES: CC1c2c[nH]nc2-n2ccnc2N1S(=O)(=O)c1ccc(Cl)cc1 (racemic)
- IC50 (Gamma-secretase): 27 nM
- remaining at 0.5 h, 1 µM [1]: 74%
- remaining at 0.5 h, 1 µM [2]: 56%

SMILES: CC1c2cn[nH]c2-c2ccccc2N1S(=O)(=O)c1cccnc1 (racemic)
- IC50 (Gamma-secretase): 140 nM
- remaining at 0.5 h, 1 µM [2]: 3%

SMILES: CC1c2c[nH]nc2-c2cc(F)ccc2N1S(=O)(=O)c1cn(C)cn1 (racemic)
- IC50 (Gamma-secretase): 5500 nM
- remaining at 0.5 h, 1 µM [1]: 76%
- remaining at 0.5 h, 1 µM [2]: 65%

SMILES: O=[N+]([O-])c1ccc(S(=O)(=O)N2c3cc(F)c(F)cc3-c3n[nH]cc3C2C2CC2)cc1 (racemic)
- IC50 (Gamma-secretase): 40 nM
- Stability (Liver microsomes): Not Active
- Stability ([2]; microsomes, 0.5 h, 1 µM): Not Active

SMILES: O=S(=O)(c1ccc(F)cc1)N1c2ccccc2-c2n[nH]cc2C1C1CC1 (racemic)
- IC50 (Gamma-secretase): 0.42 nM
- remaining at 0.5 h, 1 µM [1]: 8%
- remaining at 0.5 h, 1 µM [2]: 11%

SMILES: O=S(=O)(c1ccc(C(F)(F)F)cc1)N1c2cc(-n3ccnc3)ccc2-c2n[nH]cc2C1C1CC1 (racemic)
- IC50 (Gamma-secretase): 0.24 nM
- remaining at 0.5 h, 1 µM [1]: 59%
- remaining at 0.5 h, 1 µM [2]: 55%

SMILES: CC1c2cn[nH]c2-c2ccc(O)cc2N1S(=O)(=O)c1ccc(Cl)cc1 (racemic)
- IC50 (Gamma-secretase): 0.65 nM
- remaining at 0.5 h, 1 µM [1]: 50%
- remaining at 0.5 h, 1 µM [2]: 27%

SMILES: CC1c2c[nH]nc2-c2cc(Cl)sc2N1S(=O)(=O)c1ccc(C(F)(F)F)cc1 (racemic)
- IC50 (Gamma-secretase): 4.5 nM
- remaining at 0.5 h, 1 µM [1]: 3%
- remaining at 0.5 h, 1 µM [2]: 18%

SMILES: O=S(=O)(c1ccc(Cl)cc1)N1c2ccccc2-c2n[nH]cc2C1C1CC1 (racemic)
- IC50 (Gamma-secretase): 0.17 nM
- remaining at 0.5 h, 1 µM [1]: 4%
- remaining at 0.5 h, 1 µM [2]: 15%

SMILES: O=S(=O)(c1ccc(OC(F)(F)F)cc1)N1c2ccc(F)cc2-c2n[nH]cc2C1C1CC1 (racemic)
- IC50 (Gamma-secretase): 0.37 nM
- remaining at 0.5 h, 1 µM [1]: 60%
- remaining at 0.5 h, 1 µM [2]: 55%

SMILES: O=S(=O)(c1ccc(Cl)s1)N1c2cc(F)c(F)cc2-c2n[nH]cc2C1C1CC1 (racemic)
- IC50 (Gamma-secretase): 0.52 nM
- remaining at 0.5 h, 1 µM [1]: 4%
- remaining at 0.5 h, 1 µM [2]: 9%

SMILES: COc1ccc2c(c1)N(S(=O)(=O)c1ccc(Cl)cc1)C(C)c1c[nH]nc1-2 (racemic)
- IC50 (Gamma-secretase): 2 nM
- remaining at 0.5 h, 1 µM [1]: 1%
- remaining at 0.5 h, 1 µM [2]: 1%

SMILES: O=S(=O)(c1ccc(Cl)cn1)N1c2ccc(F)cc2-c2n[nH]cc2C1C1CC1 (racemic)
- IC50 (Gamma-secretase): 1.3 nM
- remaining at 0.5 h, 1 µM [1]: 62%
- remaining at 0.5 h, 1 µM [2]: 49%

SMILES: O=S(=O)(c1ccc(C(F)(F)F)cc1)N1c2ccccc2-c2n[nH]cc2C1C1CC1 (racemic)
- IC50 (Gamma-secretase): 0.31 nM
- remaining at 0.5 h, 1 µM [1]: 45%
- remaining at 0.5 h, 1 µM [2]: 49%

SMILES: O=S(=O)(c1ccc(C(F)(F)F)cc1)N1c2cc(-c3cscn3)ccc2-c2n[nH]cc2C1C1CC1 (racemic)
- IC50 (Gamma-secretase): 0.41 nM
- remaining at 0.5 h, 1 µM [1]: 60%
- remaining at 0.5 h, 1 µM [2]: 32%

SMILES: O=S(=O)(c1ncc(Cl)s1)N1c2cc(F)c(F)cc2-c2n[nH]cc2C1C1CC1 (single isomer, unassigned; enantiomer 2)
- IC50 (Gamma-secretase): 0.46 nM
- remaining at 0.5 h, 1 µM [1]: 23%
- remaining at 0.5 h, 1 µM [2]: 4%

SMILES: O=S(=O)(c1ccc(C(F)(F)F)cc1)N1c2cc(I)ccc2-c2n[nH]cc2C1C1CC1 (single isomer, unassigned; enantiomer 3)
- IC50 (Gamma-secretase): 0.26 nM
- remaining at 0.5 h, 1 µM [1]: 80%
- remaining at 0.5 h, 1 µM [2]: 78%
